Holding throughout (assay type): cell-based
The target in test [1] is T1, 5-hydroxytryptamine receptor 1A (Homo sapiens) (UniProt P08908).
T1 sequence (whole entry): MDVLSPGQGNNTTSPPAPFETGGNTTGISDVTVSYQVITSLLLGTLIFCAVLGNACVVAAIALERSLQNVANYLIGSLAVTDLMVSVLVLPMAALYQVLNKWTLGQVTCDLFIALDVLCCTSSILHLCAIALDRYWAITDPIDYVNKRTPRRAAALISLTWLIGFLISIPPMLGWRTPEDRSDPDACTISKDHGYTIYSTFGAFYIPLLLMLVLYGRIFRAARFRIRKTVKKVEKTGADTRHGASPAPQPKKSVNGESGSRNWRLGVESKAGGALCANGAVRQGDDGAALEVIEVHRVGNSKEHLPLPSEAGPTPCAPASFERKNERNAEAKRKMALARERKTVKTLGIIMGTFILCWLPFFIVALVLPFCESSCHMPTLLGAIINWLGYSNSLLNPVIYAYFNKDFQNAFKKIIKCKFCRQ
Briefly: Displacement of [3H]MPPF from human cloned 5HT1A receptor expressed in HEK293 cells at 3 uM after 90 mins by liquid scintillation counting. An outline of the steps: (§1)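 Crude membranes from HEK293 cells stably expressing the receptor (G418 selection) in 50 mM Tris, pH 7.4. Radioligand targeted at ~500 pM. Compound added from a 3 mM DMSO stock diluted 1:1000. Nonspecific binding defined with 5 μM NAN-190 (5-HT1A) or 5 μM mianserin (5-HT2C). Incubated ≥90 min at 25°C, then filtered through PEI-soaked GF/C filters. Percent displacement of specific binding; triplicates, 3–4 experiments.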
A general note: Displacement assays read how much labelled ligand stays bound in the presence of the test substance.

Test [2] deals with T2, 5-hydroxytryptamine receptor 2A (Homo sapiens, UniProt P28223). The experiment in a line: Displacement of [3H]methylspiperone from human cloned 5HT2A receptor expressed in HEK293 cells at 3 uM after 90 mins by liquid scintillation counting. An outline of the steps: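 Crude membranes from HEK293 cells stably expressing the receptor (calcium phosphate transfection, G418-selected clones), in 50 mM Tris pH 7.4. Single-point screen: 3 mM DMSO stock diluted 1:1000. Radioligand targeted at about 500 pM, nonspecific binding defined by 5 μM mianserin. Incubated at least 90 min at 25°C, then filtered on PEI-soaked GF/C filters and washed cold. Percent specific displacement, triplicates, 3–4 experiments.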

Test [3] addresses T3, 5-hydroxytryptamine receptor 2C (Homo sapiens) (UniProt P28335).
T3 sequence (whole entry): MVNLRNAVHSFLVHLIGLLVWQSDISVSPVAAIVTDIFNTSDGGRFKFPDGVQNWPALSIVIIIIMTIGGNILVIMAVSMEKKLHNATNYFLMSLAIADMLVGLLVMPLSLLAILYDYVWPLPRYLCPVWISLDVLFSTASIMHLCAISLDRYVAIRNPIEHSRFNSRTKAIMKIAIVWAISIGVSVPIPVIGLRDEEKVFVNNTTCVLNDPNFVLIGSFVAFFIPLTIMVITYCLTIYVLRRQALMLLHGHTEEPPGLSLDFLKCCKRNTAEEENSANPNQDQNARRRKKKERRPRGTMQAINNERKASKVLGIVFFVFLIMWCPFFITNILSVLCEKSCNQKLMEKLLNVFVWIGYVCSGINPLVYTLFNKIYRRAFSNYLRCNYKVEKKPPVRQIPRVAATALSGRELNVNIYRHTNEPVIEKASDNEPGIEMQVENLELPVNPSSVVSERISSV
Briefly: Displacement of [3H]mesulergine from human cloned 5HT2C receptor expressed in HEK293 cells at 3 uM after 90 mins by liquid scintillation counting. An outline of the steps:
as §1

The target of test [4] is T2, 5-hydroxytryptamine receptor 2A. Briefly: Displacement of [3H]methylspiperone from human cloned 5HT2A receptor expressed in HEK293 cells after 90 mins by liquid scintillation counting. The method, boiled down:
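Nonspecific binding defined with 5 μM mianserin. Compounds in DMSO or DMSO:0.01 N HCl, non-aqueous solvent ≤1:300. Incubated ≥90 min at 25°C, then filtered. Ki from IC50 by Cheng-Prusoff, with the curve bottom fixed at zero for partial displacement. Geometric mean ± SD of 3–4 experiments in triplicate.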

Test [5] addresses T4, 5-hydroxytryptamine receptor 2C (Homo sapiens, UniProt P28335).
T4 sequence (P28335 whole entry): T3 sequence (whole entry)
Briefly: Displacement of [3H]mesulergine from human cloned 5HT2C receptor expressed in HEK293 cells after 90 mins by liquid scintillation counting.

A value given as a limit tells only on which side of the number the result lay.

The term Ki denotes a measure of affinity in units of concentration, obtained from inhibition or displacement. Read a low Ki as higher affinity.

T2 sequence (P28223 whole entry): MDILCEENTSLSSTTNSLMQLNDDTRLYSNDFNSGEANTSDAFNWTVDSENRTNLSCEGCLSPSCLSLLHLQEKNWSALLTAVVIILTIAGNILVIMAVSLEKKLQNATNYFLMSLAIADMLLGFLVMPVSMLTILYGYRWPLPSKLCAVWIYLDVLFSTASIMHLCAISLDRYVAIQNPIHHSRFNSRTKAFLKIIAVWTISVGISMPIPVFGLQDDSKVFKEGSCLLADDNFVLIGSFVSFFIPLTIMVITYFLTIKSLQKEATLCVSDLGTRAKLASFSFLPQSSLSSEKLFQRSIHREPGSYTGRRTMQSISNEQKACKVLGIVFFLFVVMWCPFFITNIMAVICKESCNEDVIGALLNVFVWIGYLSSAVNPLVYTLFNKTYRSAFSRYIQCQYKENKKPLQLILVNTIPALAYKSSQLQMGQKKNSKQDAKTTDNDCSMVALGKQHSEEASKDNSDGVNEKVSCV

As to `CN1C(=N)N(C)/C(=C/c2c[nH]c3ccc(Cl)cc23)C1=O`, the Activity in test [1] was 9%; in test [2], 22%; in test [3], 43%.

In turn, `CN1C(=N)N(C)/C(=C/c2c[nH]c3cc(F)ccc23)C1=O` had a Ki in test [4] of 235 nM. Besides, the Activity in test [1] is 2%; in test [2] it was 79%; in test [3], 0%.

With `CN1C(=N)NC(=O)/C1=C\c1c[nH]c2cc(Cl)ccc12`, the Activity in test [1] turned out to be 1%; in test [2] it was 0%; in test [3], 0%.

For `Cc1ncccc1Oc1ccc(NC(=O)N2CCc3cc(Br)ccc32)cn1`, the Ki was 3980 nM in test [4] and 3.2 nM in test [5].

`CCN1C(=N)N(C)/C(=C\c2c[nH]c3ccc(Br)cc23)C1=O`: the Activity in test [1] turned out to be 0%; in test [2], 9%; in test [3], 18%.

With `CN1C(=N)NC(=O)/C1=C\c1c[nH]c2cc(F)ccc12`, the Activity amounted to 0% in test [1], 6% in test [2] and 1% in test [3].

As for `O=C(Nc1cccnc1)N1CCc2ccccc21`, the inhibitory constant (Ki) in test [4] is over 10000 nM.

`Cc1ncccc1Oc1ccc(NC(=O)N2CCc3cc(I)ccc32)cn1` registered a Ki in test [5] of 3.2 nM.

As to `CN1C(=N)NC(=O)/C1=C\c1c[nH]c2ccc(F)cc12`, the results for the Activity in test [1], in test [2] and in test [3] were 0%, 0% and 19%, respectively.

As for `CN1C(=N)NC(=O)/C1=C\c1c[nH]c2ccc(Br)cc12`, the Activity in test [1] came out at 6%; in test [2], 0%; in test [3] it was 0%.

Regarding `Cc1cc2c(cc1I)N(C(=O)Nc1cccnc1)CC2`, the Ki in test [5] was found to be 3.2 nM.

In the case of `CCN1C(=N)N(C)/C(=C/c2c[nH]c3cc(Br)ccc23)C1=O`, the Activity in test [1] was determined as 0%; in test [2], 0%; in test [3], 49%.

With `CN1C(=N)N(C)/C(=C/c2c[nH]c3cc(Cl)c(Cl)cc23)C1=O`, the Activity in test [1] was 0%; in test [2], 12%; in test [3], 79%. In addition, the affinity in test [5] corresponds to a Ki of 46 nM.

With `CN1C(=N)N(C)/C(=C/c2c[nH]c3ccc(Br)cc23)C1=O`, the Activity is 18% in test [1], 37% in test [2] and 64% in test [3].

Take `CN1C(=N)NC(=O)/C1=C\c1c[nH]c2ccc(Cl)cc12`: the Activity in test [1] came out at 9%; in test [2] it was 9%; in test [3], 0%.

In test [5], `O=C(Nc1cccnc1)N1CCc2cc(I)c(Cl)cc21` returned a Ki of 3.2 nM.

As for `CCN1C(=N)N(C)/C(=C\c2c[nH]c3ccc(I)cc23)C1=O`, the Activity was determined as 15% in test [1], 35% in test [2] and 46% in test [3].

For `CN1C(=N)NC(=O)/C1=C\c1c[nH]c2cc(Cl)c(Cl)cc12`, the Activity in test [1] is 4%; in test [2], 0%; in test [3], 10%.

`CN1C(=N)NC(=O)/C1=C\c1c[nH]c2ccccc12`: the values for the Activity in test [1], in test [2] and in test [3] were 0%, 0% and 6%, respectively.

As for `CN1C(=N)N(C)/C(=C/c2c[nH]c3ccc(F)cc23)C1=O`, the values for the Activity in test [1], in test [2] and in test [3] were 4%, 10% and 0%, respectively.

`CN1C(=N)N(C)/C(=C/c2c[nH]c3cc(Br)ccc23)C1=O` registered a Ki in test [5] of 2200 nM.

For the compound `CN1C(=N)N(C)/C(=C/c2c[nH]c3cc(Cl)ccc23)C1=O`, the Activity in test [1] is 3%; in test [2] it was 0%; in test [3] it was 49%. In addition, the inhibition constant (Ki) in test [5] was 166 nM.

These data come from ChEMBL document CHEMBL1177649, “Synthesis and structure-affinity relationships of novel small molecule natural product derivatives capable of discriminating between serotonin 5-HT1A, 5-HT2A, 5-HT2C receptor subtypes” (Bioorg Med Chem, 2010).
